Laboratory results from ChEMBL document CHEMBL4699629, “N-Hydroxyformamide LpxC inhibitors, their in vivo efficacy in a mouse Escherichia coli infection model, and their safety in a rat hemodynamic assay” (Bioorg Med Chem, 2020).
Values after ≈ are worked out from the molar mass of the structure shown.

Tests used:
[1] = biological target: T1, UDP-3-O-acyl-N-acetylglucosamine deacetylase (Pseudomonas aeruginosa (strain ATCC 15692 / PAO1 / 1C / PRS 101 / LMG12228), UniProt P47205); assay: Displacement of fluorescent ligand from Pseudomonas aeruginosa LpxC measured after 30 mins by fluorescence anisotrophy assay
T1 sequence (P47205 whole entry): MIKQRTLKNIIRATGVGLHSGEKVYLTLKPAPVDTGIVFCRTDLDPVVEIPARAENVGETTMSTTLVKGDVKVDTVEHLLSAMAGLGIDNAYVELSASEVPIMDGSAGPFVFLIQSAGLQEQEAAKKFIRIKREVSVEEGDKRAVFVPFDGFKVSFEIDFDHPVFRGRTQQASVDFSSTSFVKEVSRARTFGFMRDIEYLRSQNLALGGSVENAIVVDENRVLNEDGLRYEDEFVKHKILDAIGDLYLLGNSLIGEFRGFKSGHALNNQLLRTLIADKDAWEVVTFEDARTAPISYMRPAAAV

Escherichia coli [2] = assay: Antibacterial activity against Escherichia coli ATCC 25922 assessed as bacterial growth inhibition by CLSI based broth microdilution method; assay type: functional
How it was run: (§1)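 CLSI broth microdilution determination of MIC.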

[3] = Displacement of fluorescent ligand from Escherichia coli LpxC measured after 30 mins by fluorescence anisotrophy assay
How it was run: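 Well mixes of 2 nM ligand C ± 12.5 nM E. coli LpxC; inhibitor two-fold dilutions 10 µM to […]; 30 min ambient, anisotropy 540/590 nm; % inhibition vs no-enzyme min; Hill fit for IC50; artifact correction at high concentrations.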

Klebsiella pneumoniae = assay: Antibacterial activity against Klebsiella pneumoniae ATCC 700603 assessed as bacterial growth inhibition by CLSI based broth microdilution method; assay type: functional; how it was run: as §1
Pseudomonas aeruginosa = assay: Antibacterial activity against Pseudomonas aeruginosa PAO1 assessed as bacterial growth inhibition by CLSI based broth microdilution method; assay type: functional; how it was run: as §1
[4] = Protein binding in mouse plasma assessed as unbound fraction after 7 hrs by LC-MS/MS-based rapid equilibrium dialysis method; assay type: ADME, cell-free
How it was run: (§2)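 Rapid equilibrium dialysis: plasma spiked to 5 µM final, dialysed against PBS at 37 °C for 7 h with 400 rpm shaking; both chambers protein-precipitated with acetonitrile/0.1% formic acid containing carbutamide internal standard, quantified by LC-MS/MS. fu = buffer/sample peak area ratio; recovery accepted between 70 and 130%.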

[5] = Ratio of fAUC in mouse at 200 mg/kg, sc to MIC for antibacterial activity against Escherichia coli ARC6599 infected in cyclophosphamide-induced CD-1 mouse model of neutropenic thigh infection; assay type: ADME, organism-based; details: in vivo
Escherichia coli [6] = assay: Antibacterial activity against Escherichia coli ARC6599 infected in cyclophosphamide-induced CD-1 mouse model of neutropenic thigh infection assessed as log10 reduction in CFU at 200 mg/kg, sc qd administered 2 hrs post-infection and measured after 24 hrs; assay type: functional
How it was run: (§3)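 Female CD-1 mice made neutropenic with cyclophosphamide IP, 150 mg/kg day -4 and 100 mg/kg day -1. Saline suspension from overnight plate, OD625 0.13, diluted; 100 µL i.m. into both rear thighs (actual 7.6×10^5 CFU/thigh). Dosing began 2 h post-infection, s.c. at 20 mL/kg in 5% DMSO plus 2.5% dextrose/20 mM acetate ([…]); 3 mice/group. Thighs harvested 26 h post-infection, homogenized in 2 mL saline, plated; mean and SD of log CFU.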

[7] = Clearance in Sprague-Dawley rat at 90 mg/kg, iv administered as single bolus dose by HPLC analysis; assay type: ADME, organism-based; details: in vivo
How it was run: (§4)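 Fasted male Sprague-Dawley rats given one IV tail-vein slow-push bolus of compound formulated at 90 mg/mL in 2.5% dextrose/20 mM acetate pH 5, 1 mL/kg; saphenous blood at selected times into K2EDTA for plasma.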

[8] = Observed clearance in mouse at 200 mg/kg, sc; assay type: ADME, organism-based; details: in vivo
[9] = Volume of distribution in mouse at 200 mg/kg, sc; assay type: ADME, organism-based; details: in vivo
Acetylcholinesterase = Acetylcholinesterase (Homo sapiens, UniProt P22303); assay: Inhibition of human AchE expressed in HEK293 cells using acetylthiocholine as substrate by Ellman's method
Acetylcholinesterase, sequence (P22303 whole entry): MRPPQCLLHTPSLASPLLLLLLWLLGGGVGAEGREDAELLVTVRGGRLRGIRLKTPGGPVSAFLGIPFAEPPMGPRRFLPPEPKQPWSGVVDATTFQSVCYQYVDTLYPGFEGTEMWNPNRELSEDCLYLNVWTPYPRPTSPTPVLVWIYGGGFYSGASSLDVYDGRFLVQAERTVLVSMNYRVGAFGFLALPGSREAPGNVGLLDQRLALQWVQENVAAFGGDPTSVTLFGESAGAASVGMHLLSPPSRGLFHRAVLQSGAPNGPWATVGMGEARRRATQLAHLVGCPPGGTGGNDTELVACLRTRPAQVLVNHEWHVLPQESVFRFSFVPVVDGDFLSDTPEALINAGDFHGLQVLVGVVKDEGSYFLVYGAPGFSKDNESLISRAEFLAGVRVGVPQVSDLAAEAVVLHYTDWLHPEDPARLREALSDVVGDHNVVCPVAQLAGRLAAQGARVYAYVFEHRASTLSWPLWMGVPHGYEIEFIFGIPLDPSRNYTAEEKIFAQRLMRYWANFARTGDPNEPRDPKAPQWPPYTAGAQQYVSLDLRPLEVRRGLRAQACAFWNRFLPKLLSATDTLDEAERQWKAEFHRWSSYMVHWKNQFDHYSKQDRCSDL
How it was run: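 Purified recombinant enzyme in 0.1 M sodium phosphate pH 7.4 with 0.01% Triton X-100. Two-fold inhibitor dilutions from 300 µM to 0.29 µM plus zero, each held at 3% DMSO. Acetylthiocholine and Ellman's reagent added as a solution of 1.2 mM each; reaction started with 0.006 U/mL enzyme solution. A412 read every minute for 1 h, with a no-enzyme blank subtracted. Initial slopes give % inhibition; IC50 from a Hill-equation fit.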

Escherichia coli [10] = assay: Antibacterial activity against Escherichia coli ARC6599 infected in cyclophosphamide-induced CD-1 mouse model of neutropenic thigh infection assessed as log10 reduction in CFU at 200 mg/kg, sc bid administered 2 hrs post-infection and measured after 24 hrs; assay type: functional; how it was run: as §3
[11] = Cmax in mouse at 200 mg/kg, sc; assay type: ADME, organism-based; set-up: route subcutaneous, dose 200 mg/kg; details: in vivo
[12] = Volume of distribution at steady state in Sprague-Dawley rat at 90 mg/kg, iv administered as single bolus dose by HPLC analysis; assay type: ADME, organism-based; details: in vivo, read-out: Vdss; how it was run: as §4
Escherichia coli [13] = assay: Antibacterial activity against Escherichia coli ARC6599 infected in sc dosed cyclophosphamide-induced CD-1 mouse model of neutropenic thigh infection assessed as reduction in CFU administered 2 hrs post-infection and measured after 24 hrs; assay type: functional, organism-based; how it was run: as §3
[14] = Protein binding in rat plasma assessed as unbound fraction after 7 hrs by LC-MS/MS-based rapid equilibrium dialysis method; assay type: ADME, cell-free; how it was run: as §2
[15] = AUC in mouse at 200 mg/kg, sc; assay type: ADME, organism-based; set-up: dose 200 mg/kg; details: in vivo
[16] = Chemical stability of the compound; assay type: physicochemical
[17] = Solubility of the compound in 2.5% dextrose in sodium acetate buffer at pH 5; assay type: physicochemical

Compound | IC50 [1] [nM] | MIC (Escherichia coli [2]) [µg/mL] | IC50 [3] [nM] | also measured
CS[C@H](Cn1nnc2cc(C#Cc3ccc(CN4CCOCC4)cc3)ccc21)N(O)C=O | 21 | 4 (≈ 8.86 µM) | 41 | 
CCC(Cc1n[nH]c2cc(C#Cc3ccc(CN4CCOCC4)cc3)ccc12)N(O)C=O (stereo not drawn) | 10 | 4 (≈ 9.25 µM) | 19 | MIC (Klebsiella pneumoniae): > 64 µg/mL; MIC (Pseudomonas aeruginosa): > 64 µg/mL
O=CN(O)CCCc1ccc(C#Cc2ccc(CN3CCOCC3)cc2)cc1 | 63 | 32 (≈ 84.6 µM) | 21 | 
CS[C@@H](Cn1nnc2cc(C#Cc3ccc(CN4CCOCC4)cc3)ccc21)N(O)C=O | < 1 | 0.13 (≈ 0.288 µM) | < 10 | fraction unbound at 7 h [4]: 0.09; fAUC/MIC [5]: 104; Activity (Escherichia coli [6]): 2 log10CFU; clearance [7]: 33.3 mL/min/kg; MIC (Klebsiella pneumoniae): 4 µg/mL (≈ 8.86 µM); CL [8]: 80 mL/min/kg; Vd [9]: 10.1 L/kg; IC50 (Acetylcholinesterase): 3500 nM; Activity (Escherichia coli [10]): >3.2 log10CFU; Cmax [11]: 21500 ng/mL; Vd [12]: 0.58 L/kg; Activity (Escherichia coli [13]): Dose-dependent effect; fraction unbound at 7 h [14]: 0.03; AUC [15]: 34800 ng·h/mL; MIC (Pseudomonas aeruginosa): 4 µg/mL (≈ 8.86 µM)
O=CN(O)CCn1ccc2cc(C#Cc3ccc(CN4CCOCC4)cc3)ncc21 | 1000 | 64 (≈ 158 µM) | 740 | 
O=C(CNC(=O)c1ccc(C#Cc2ccc(CN3CCOCC3)cc2)cc1)NO | 63 | 16 (≈ 40.7 µM) | 21 | MIC (Klebsiella pneumoniae): > 64 µg/mL; MIC (Pseudomonas aeruginosa): 64 µg/mL (≈ 163 µM)
COC(Cn1nnc2cc(C#Cc3ccc(CN4CCOCC4)cc3)ccc21)N(O)C=O (stereo not drawn) | 7.3 | 0.25 (≈ 0.574 µM) | < 10 | Stabilty [16]: Unstable
O=CN(O)CCn1cnc2cc(C#Cc3ccc(CN4CCOCC4)cc3)ccc21 | 1100 | 16 (≈ 39.6 µM) | 82 | 
O=CN(O)CCN1C(=O)Cc2cc(C#Cc3ccc(CN4CCOCC4)cc3)ccc21 | 170 | 4 (≈ 9.54 µM) | 25 | 
O=CN(O)CCn1nnc2cc(C#Cc3ccc(CN4CCOCC4)cc3)ccc21 | 44 | 4 (≈ 9.87 µM) | 20 | 
O=CN(O)C(CO)Cn1nnc2cc(C#Cc3ccc(CN4CCOCC4)cc3)ccc21 (stereo not drawn) | 61 | 2 (≈ 4.59 µM) | 42 | 
C[C@@H](O)[C@H](NC(=O)c1ccc(C#Cc2ccc(CN3CCOCC3)cc2)cc1)C(=O)NO |  | 0.13 (≈ 0.297 µM) | < 10 | MIC (Klebsiella pneumoniae): 2 µg/mL (≈ 4.57 µM); MIC (Pseudomonas aeruginosa): 1 µg/mL (≈ 2.29 µM)
O=CN(O)CCn1ccc2cc(C#Cc3ccc(CN4CCOCC4)cc3)ccc21 | 45 | 2 (≈ 4.96 µM) | 10 | 
CC[C@@H]([C@@H](CC(C)O)c1n[nH]c2cc(C#Cc3ccc(CN4CCOCC4)cc3)ccc12)N(O)C=O (mixture of isomers) | 2.5 | 1 | < 10 | MIC (Klebsiella pneumoniae): 32 µg/mL; MIC (Pseudomonas aeruginosa): 16 µg/mL
CCC(Cn1nnc2cc(C#Cc3ccc(CN4CCOCC4)cc3)ccc21)N(O)C=O (stereo not drawn) | 2.4 | 1 (≈ 2.31 µM) | < 10 | 
O=CN(O)CCc1nnc2cc(C#Cc3ccc(CN4CCOCC4)cc3)ccn12 | 280 | 16 (≈ 39.5 µM) | 54 | 
O=CN(O)CCc1nnn2cc(C#Cc3ccc(CN4CCOCC4)cc3)ccc12 | 37 | 4 (≈ 9.87 µM) | 15 | 
CCOC(Cn1nnc2cc(C#Cc3ccc(CN4CCOCC4)cc3)ccc21)N(O)C=O (stereo not drawn) | 41 | 2 (≈ 4.45 µM) | 22 | Stabilty [16]: Unstable
CSC(Cn1nnc2cc(C#Cc3ccc(CN4CCOCC4)cc3)ccc21)N(O)C=O (stereo not drawn) | 1.3 | 0.25 (≈ 0.554 µM) | < 10 | 
CS[C@@H](Cn1nnc2cc(C#Cc3ccc(CN4CC5(C4)C[S+]([O-])C5)cc3)ccc21)N(O)C=O.O=C(O)C(F)(F)F |  |  |  | solubility [17]: > 200 mg/mL
O=CN(O)CCn1ccc2nc(C#Cc3ccc(CN4CCOCC4)cc3)ccc21 | 1000 | 32 (≈ 79.1 µM) | 170 | 
CC(Cn1nnc2cc(C#Cc3ccc(CN4CCOCC4)cc3)ccc21)N(O)C=O (stereo not drawn) | 14 | 2 (≈ 4.77 µM) |  | 
CCSC(Cn1nnc2cc(C#Cc3ccc(CN4CCOCC4)cc3)ccc21)N(O)C=O (stereo not drawn) | 5.4 | 0.5 (≈ 1.07 µM) | < 10 | 
O=CN(O)CCn1ncc2cc(C#Cc3ccc(CN4CCOCC4)cc3)ccc21 | 64 | 4 (≈ 9.89 µM) | 28 | 
